Reference: ChEMBL document CHEMBL2401698 (J Med Chem, 2013)
pEC50: −log10 of the molar value. Activity calls are given as the source filed them.

Tests used:
[1] = molecular target: Adenosine receptor A2a (Mus musculus) (UniProt Q60613); experiment: Displacement of [3H]2-[p-(2-carboxyethyl)phenylethylamino]-5'-N-ethylcarboxamidoadenosine from mouse adenosine A2A receptor expressed in HEK293 cell membranes at 10 uM after 60 mins by liquid scintillation counting analysis relative to control
[2] = molecular target: Adenosine receptor A2a (Homo sapiens) (UniProt P29274); experiment: Displacement of [3H]2-[p-(2-carboxyethyl)phenylethylamino]-5'-N-ethylcarboxamidoadenosine from human adenosine A2A receptor expressed in HEK293 cell membranes at 10 uM after 60 mins by liquid scintillation counting analysis relative to control
[3] = molecular target: T1, Adenosine receptor A3 (Homo sapiens) (UniProt P0DMS8); experiment: Activity at human adenosine A3 receptor expressed in CHO cell membranes assessed as inhibition of forskolin-stimulated cAMP production at 10 uM preincubated for 30 mins prior to forskolin-treatment measured after 15 mins by ELISA relative to 5'-N-ethylcarboxamidoadenosine; assay type: functional, cell-based
T1 sequence (whole entry): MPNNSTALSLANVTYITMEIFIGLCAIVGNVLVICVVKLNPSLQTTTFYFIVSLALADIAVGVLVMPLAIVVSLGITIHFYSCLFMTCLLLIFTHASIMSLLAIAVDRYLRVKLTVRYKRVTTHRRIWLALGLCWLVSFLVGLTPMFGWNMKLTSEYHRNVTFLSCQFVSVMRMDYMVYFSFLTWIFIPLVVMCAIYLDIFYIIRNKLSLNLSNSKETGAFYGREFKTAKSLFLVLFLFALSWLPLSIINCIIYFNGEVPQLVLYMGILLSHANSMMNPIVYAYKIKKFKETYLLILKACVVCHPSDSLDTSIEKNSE
Procedure, shortened: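 Whole CHO cells stably expressing hA3AR, plated 24 h, washed with DMEM/50 mM HEPES pH 7.4. […] Forskolin (10 μM) then added for 15 min. Lysed in 0.1 M HCl; cAMP by enzyme immunoassay at 450 nm. Efficacy as % of reference maximum; mean ± SEM, n = 3–5.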

[4] = molecular target: T2, Adenosine receptor A1 (Mus musculus) (UniProt Q60612); experiment: Displacement of [125I]N6-(4-amino-3-iodobenzyl)adenosine-5'-N-methyluronamide from mouse adenosine A1 receptor expressed in HEK293 cell membranes at 10 uM after 60 mins by liquid scintillation counting analysis relative to control
T2 sequence (whole entry): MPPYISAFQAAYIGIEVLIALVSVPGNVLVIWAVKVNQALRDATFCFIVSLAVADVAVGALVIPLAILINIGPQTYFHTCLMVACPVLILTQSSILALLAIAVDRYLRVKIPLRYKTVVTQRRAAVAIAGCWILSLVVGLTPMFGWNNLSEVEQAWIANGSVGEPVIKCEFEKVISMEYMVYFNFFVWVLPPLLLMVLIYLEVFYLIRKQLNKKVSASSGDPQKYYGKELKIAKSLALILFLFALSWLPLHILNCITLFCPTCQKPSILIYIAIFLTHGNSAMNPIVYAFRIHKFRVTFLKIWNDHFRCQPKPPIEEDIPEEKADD

[5] = molecular target: T3, Adenosine receptor A1 (Homo sapiens) (UniProt P30542); experiment: Displacement of [3H]N6-R-phenylisopropyladenosine from human adenosine A1 receptor expressed in CHO cell membranes at 10 uM after 60 mins by liquid scintillation counting analysis relative to control
T3 sequence (whole entry): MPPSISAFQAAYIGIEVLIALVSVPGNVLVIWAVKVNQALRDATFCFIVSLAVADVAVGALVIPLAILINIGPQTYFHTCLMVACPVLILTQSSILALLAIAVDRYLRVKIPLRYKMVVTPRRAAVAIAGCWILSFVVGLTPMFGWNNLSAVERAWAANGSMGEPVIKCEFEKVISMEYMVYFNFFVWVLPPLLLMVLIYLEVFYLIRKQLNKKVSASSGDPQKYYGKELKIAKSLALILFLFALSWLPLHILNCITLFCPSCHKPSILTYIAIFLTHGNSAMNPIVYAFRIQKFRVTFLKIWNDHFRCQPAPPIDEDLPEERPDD

[6] = molecular target: T4, Adenosine receptor A3 (Mus musculus) (UniProt Q61618); experiment: Displacement of [125I]N6-(4-amino-3-iodobenzyl)adenosine-5'-N-methyluronamide from mouse adenosine A3 receptor expressed in HEK293 cell membranes at 10 uM after 60 mins by liquid scintillation counting analysis relative to control
T4 sequence (whole entry): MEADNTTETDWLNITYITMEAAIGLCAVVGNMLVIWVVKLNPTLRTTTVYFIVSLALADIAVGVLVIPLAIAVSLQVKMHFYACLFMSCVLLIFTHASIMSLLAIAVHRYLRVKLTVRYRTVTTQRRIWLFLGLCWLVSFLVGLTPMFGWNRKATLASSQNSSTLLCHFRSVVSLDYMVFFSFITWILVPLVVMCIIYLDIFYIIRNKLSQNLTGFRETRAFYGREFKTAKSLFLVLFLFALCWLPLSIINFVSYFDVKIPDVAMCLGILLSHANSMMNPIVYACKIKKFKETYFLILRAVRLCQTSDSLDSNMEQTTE

Mus musculus [7] = experiment: Antiallodynic activity in adenosine A3 receptor knockout C57BL/6J mouse chronic constriction injury-induced neuropathic pain model assessed as reversal of mechanoallodynia at 3 micromol/kg, ip measured 1 to 5 hrs post-treatment
Adenosine receptor A3 = molecular target: T5, Adenosine receptor A3 (Mus musculus, UniProt Q61618); experiment: Agonist activity at mouse adenosine A3 receptor expressed in HEK293 cell membranes assessed as inhibition of forskolin-stimulated cAMP production preincubated for 30 mins prior to forskolin-treatment measured after 15 mins by ELISA; assay type: functional, cell-based
T5 sequence (Q61618 whole entry): T4 sequence (whole entry)

[8] = molecular target: Adenosine receptors; A1 & A3 (Homo sapiens) (UniProt P30542+P0DMS8); experiment: Selectivity ratio of Ki for human adenosine A1 receptor to Ki for human adenosine A3 receptor
[9] = molecular target: T4, Adenosine receptor A3 (Mus musculus); experiment: Activity at mouse adenosine A3 receptor expressed in HEK293 cell membranes assessed as inhibition of forskolin-stimulated cAMP production preincubated for 30 mins prior to forskolin-treatment measured after 15 mins by ELISA relative to 2-chloro-N6-(3-iodobenzyl)adenosine-5'-N-methyluronamide; assay type: functional, cell-based
Mus musculus [10] = experiment: Antiallodynic activity in CD-1 mouse chronic constriction injury-induced neuropathic pain model assessed as reversal of mechanoallodynia at 3 micromol/kg, ip measured 1 to 5 hrs post-treatment in presence of MRS1523; assay type: functional, organism-based
Mus musculus [11] = experiment: Antiallodynic activity in CD-1 mouse chronic constriction injury-induced neuropathic pain model assessed as effect on contralateral paw withdrawal threshold at 3 micromol/kg, ip; assay type: functional, organism-based
Procedure, shortened: (§1)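 Male CD-1 mice (25–30 g) with chronic constriction injury of left sciatic nerve under isoflurane. At peak mechanoallodynia on day 7, given 3 μmol/kg ip in 5% DMSO/saline, or vehicle; n = 6. Paw withdrawal thresholds (g) measured on ipsilateral and contralateral paws over time. Experimenters blinded.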

Mus musculus [12] = experiment: Antiallodynic activity in CD-1 mouse chronic constriction injury-induced neuropathic pain model assessed as reversal of mechanoallodynia at 3 micromol/kg, ip at 1 hr post-treatment; assay type: functional, organism-based; procedure, shortened: as §1
[13] = molecular target: T2, Adenosine receptor A1 (Mus musculus); experiment: Agonist activity at mouse adenosine A1 receptor expressed in HEK293 cell membranes assessed as inhibition of forskolin-stimulated cAMP production up to 10 uM […] measured after 15 mins […]; assay type: functional, cell-based
Procedure, shortened: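 2 × 10^5 cells/tube coincubated with forskolin (10 μM) and ligand, up to 10 μM, for 15 min at 37 °C. Stopped with 1 N HCl; cAMP by competitive binding assay. Full agonist 44 as reference; sigmoidal fit; mean ± SEM, n = 4–7.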

Mus musculus [14] = species: Mus musculus; experiment: Selectivity ratio of Ki for mouse adenosine A1 receptor to Ki for mouse adenosine A3 receptor
CHO = experiment: Selectivity ratio of Ki for human adenosine A2A receptor expressed in HEK293 cell membranes to Ki for human adenosine A3 receptor expressed in CHO cell membranes; assay type: cell-based
Mus musculus [15] = species: Mus musculus; experiment: Selectivity ratio of Ki for mouse adenosine A2A receptor to Ki for mouse adenosine A3 receptor
[16] = molecular target: T4, Adenosine receptor A3 (Mus musculus); experiment: Agonist activity at mouse adenosine A3 receptor expressed in HEK293 cell membranes assessed as inhibition of forskolin-stimulated cAMP production preincubated for 30 mins prior to forskolin-treatment measured after 15 mins by ELISA relative to control; assay type: functional, cell-based
Adenosine receptor A1 [17] = molecular target: T6, Adenosine receptor A1 (Mus musculus, UniProt Q60612); experiment: Agonist activity at mouse adenosine A1 receptor expressed in HEK293 cell membranes assessed as inhibition of forskolin-stimulated cAMP production preincubated for 30 mins prior to forskolin-treatment measured after 15 mins by ELISA; assay type: functional, cell-based
T6 sequence (Q60612 whole entry): T2 sequence (whole entry)

Adenosine receptor A1 [18] = molecular target: T6, Adenosine receptor A1; experiment: Partial agonist activity at mouse adenosine A1 receptor expressed in HEK293 cell membranes assessed as inhibition of forskolin-stimulated cAMP production preincubated for 30 mins prior to forskolin-treatment measured after 15 mins by ELISA; assay type: functional, cell-based

Adenosine receptor A2a (Homo sapiens), sequence (P29274 whole entry): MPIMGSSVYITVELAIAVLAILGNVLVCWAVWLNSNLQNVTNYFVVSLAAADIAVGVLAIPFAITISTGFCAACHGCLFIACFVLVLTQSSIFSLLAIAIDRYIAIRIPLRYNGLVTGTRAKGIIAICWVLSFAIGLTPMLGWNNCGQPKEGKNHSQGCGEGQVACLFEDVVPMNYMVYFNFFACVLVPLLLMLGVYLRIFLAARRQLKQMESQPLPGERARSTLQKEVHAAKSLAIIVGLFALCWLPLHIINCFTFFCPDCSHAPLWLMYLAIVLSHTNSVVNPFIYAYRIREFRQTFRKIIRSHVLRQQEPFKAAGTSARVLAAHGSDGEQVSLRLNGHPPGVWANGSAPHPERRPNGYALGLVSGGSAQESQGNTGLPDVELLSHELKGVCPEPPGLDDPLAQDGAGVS
Adenosine receptor A2a (Mus musculus), sequence (Q60613 whole entry): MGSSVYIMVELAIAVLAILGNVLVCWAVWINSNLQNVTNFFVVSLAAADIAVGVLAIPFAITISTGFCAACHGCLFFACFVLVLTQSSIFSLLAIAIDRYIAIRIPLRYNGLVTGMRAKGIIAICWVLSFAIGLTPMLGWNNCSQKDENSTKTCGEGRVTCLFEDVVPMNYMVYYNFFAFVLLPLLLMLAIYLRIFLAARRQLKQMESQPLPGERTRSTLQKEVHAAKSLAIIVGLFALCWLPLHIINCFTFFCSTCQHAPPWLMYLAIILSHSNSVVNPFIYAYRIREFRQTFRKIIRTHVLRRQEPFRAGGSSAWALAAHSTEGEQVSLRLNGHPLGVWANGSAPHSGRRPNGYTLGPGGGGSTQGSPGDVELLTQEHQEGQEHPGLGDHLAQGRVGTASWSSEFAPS

SMILES	inhibition [1] [%]	inhibition [2] [%]	Efficacy [3] [%]	inhibition [4] [%]	inhibition [5] [%]	Emax [16] [%]	other results
CNc1nc(C#Cc2ccccc2)nc2c1ncn2[C@H]1[C@H](O)[C@H](O)[C@@H]2C[C@@H]21	8						
CNC(=O)[C@@]12C[C@@H]1[C@@H](n1cnc3c(NCCc4ccc(S(=O)(=O)O)cc4)nc(C#Cc4ccccc4)nc31)[C@H](O)[C@@H]2O	0	1	93.8	7	9		
CCNc1nc(C#Cc2ccccc2Cl)nc2c1ncn2[C@H]1[C@H](O)[C@H](O)[C@@H]2C[C@@H]21	11			47			inhibition [6]: 50%
CNC(=O)[C@@]12C[C@@H]1[C@@H](n1cnc3c(NCc4cccc(Cl)c4)nc(C#Cc4cccc(S(=O)(=O)O)c4)nc31)[C@H](O)[C@@H]2O	1	7	98.2	15	16	50	Activity (Mus musculus [7]): inactive; pEC50 (Adenosine receptor A3): 8.59; Ratio Ki [8]: > 10000; Efficacy [9]: 89.3%; Activity (Mus musculus [10]): Active; Activity (Mus musculus [11]): inactive; Activity (Mus musculus [12]): Active; inhibition [13]: inactive; Ratio Ki (Mus musculus [14]): > 1000; Ratio Ki (CHO): > 10000; Ratio Ki (Mus musculus [15]): > 1000
CCNc1nc(C#Cc2ccccc2)nc2c1ncn2[C@H]1[C@H](O)[C@H](O)[C@@H]2C[C@@H]21	49			49			
O[C@@H]1[C@H](O)[C@@H]2C[C@@H]2[C@H]1n1cnc2c(NCC(c3ccccc3)c3ccccc3)nc(C#Cc3ccccc3Cl)nc21	16			23			inhibition [6]: 54%
CNC(=O)[C@H]1O[C@@H](n2cnc3c(NCc4cccc(I)c4)nc(Cl)nc32)[C@H](O)[C@@H]1O						41	
OC[C@H]1O[C@@H](n2cnc3c(NC4CCCC4)nc(Cl)nc32)[C@H](O)[C@@H]1O							pEC50 (Adenosine receptor A1 [17]): 7.75
O[C@@H]1[C@H](O)[C@@H]2C[C@@H]2[C@H]1n1cnc2c(NCc3cccc(Cl)c3)nc(C#Cc3ccc(-c4ccccc4)cc3)nc21	0						
CNC(=O)[C@@]12C[C@@H]1[C@@H](n1cnc3c(NCCc4ccccc4)nc(C#Cc4ccccc4)nc31)[C@H](O)[C@@H]2O	1	32	105	25	11	47	pEC50 (Adenosine receptor A3): 8.48; Efficacy [9]: 115%
CNC(=O)[C@@]12C[C@@H]1[C@@H](n1cnc3c(NCc4cccc(Cl)c4)nc(C#Cc4ccc(S(=O)(=O)O)cc4)nc31)[C@H](O)[C@@H]2O	14	23	96.8			45	Activity (Mus musculus [7]): Active; pEC50 (Adenosine receptor A3): 7.89; Efficacy [9]: 95.7%; pEC50 (Adenosine receptor A1 [18]): 6.31; Activity (Mus musculus [11]): inactive; Activity (Mus musculus [12]): Active
O=S(=O)(O)c1ccc(CCNc2nc(C#Cc3ccccc3)nc3c2ncn3[C@H]2[C@H](O)[C@H](O)[C@@H]3C[C@@H]32)cc1	1	15	7.2	18	10		
